Measured values published in ChEMBL document CHEMBL1770063, “Synthesis and cytotoxic activity of benzo[a]acronycine and benzo[b]acronycine substituted on the A ring” (Eur J Med Chem, 2011).

Assays:
[1] = Cytotoxicity against human KB-3-1 cells after 96 hrs by MTA assay; type: functional, cell-based; conditions: KB 3-1, 96 h
How it was run: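 KB-3-1 cells grown in DMEM with 10% fetal calf serum, 2 mM L-glutamine, penicillin/streptomycin, 10 mM HEPES (pH 7.4). Exposed to nine serial drug dilutions in triplicate for 96 h (four doubling times); microculture tetrazolium read-out. IC50 is the concentration reducing optical density by 50% relative to untreated controls.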

L1210 = assay: Cytotoxicity against mouse L1210 cells after 48 hrs by MTA assay; type: functional, cell-based; conditions: L1210, 48 h
How it was run: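 L1210 cells maintained in RPMI 1640 plus 10% fetal calf serum, 2 mM L-glutamine, penicillin/streptomycin and 10 mM HEPES (pH 7.4). Drug given at nine serial dilutions, triplicate, for 48 h (four doubling times), then tetrazolium microculture assay. IC50 is the concentration giving 50% lower optical density than untreated controls.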

COc1cc2c(c3c1c(=O)c1cc4cc(Br)ccc4cc1n3C)[C@@H](O)[C@@H](O)C(C)(C)O2 (racemic)
IC50 [1]: 36300 nM
IC50 (L1210): 225 nM

COc1cc2c(c3c1c(=O)c1cc4cc(Br)ccc4cc1n3C)C=CC(C)(C)O2
IC50 [1]: 9900 nM
IC50 (L1210): 2200 nM

COc1cc2c(c3c1c(=O)c1cc4cc(Br)ccc4cc1n3C)[C@@H](OC(C)=O)[C@@H](OC(C)=O)C(C)(C)O2 (racemic)
IC50 [1]: 115 nM
IC50 (L1210): 600 nM

COc1cc2c(c3c1c(=O)c1c4ccc(Br)cc4ccc1n3C)[C@H]1OC(=O)O[C@H]1C(C)(C)O2 (racemic)
IC50 [1]: 15 nM
IC50 (L1210): 80 nM

COc1cc2c(c3c1c(=O)c1c4ccccc4ccc1n3C)[C@@H](OC(C)=O)[C@@H](OC(C)=O)C(C)(C)O2 (racemic)
IC50 [1]: 140 nM
IC50 (L1210): 730 nM

CC1(C)C=Cc2c(cc(O)c3c(=O)c4c(ccc5cc(Br)ccc54)[nH]c23)O1
IC50 [1]: 1700 nM
IC50 (L1210): 3400 nM

COc1cc2c(c3c1c(=O)c1c4ccc(Br)cc4ccc1n3C)[C@@H](OC(C)=O)[C@@H](OC(C)=O)C(C)(C)O2 (racemic)
IC50 [1]: 40 nM
IC50 (L1210): 400 nM

COc1cc2c(c3c1c(=O)c1c4ccc(Br)cc4ccc1n3C)[C@@H](O)[C@@H](O)C(C)(C)O2 (racemic)
IC50 [1]: 5500 nM
IC50 (L1210): 7600 nM

COc1cc2c(c3c1c(=O)c1cc4ccccc4cc1n3C)[C@@H](OC(C)=O)[C@@H](OC(C)=O)C(C)(C)O2 (racemic)
IC50 [1]: 95 nM

COc1cc2c(c3c1c(=O)c1cc4ccccc4cc1n3C)[C@H]1OC(=O)O[C@H]1C(C)(C)O2 (racemic)
IC50 (L1210): 16 nM

COc1cc2c(c3c1c(=O)c1c4ccccc4ccc1n3C)[C@H]1OC(=O)O[C@H]1C(C)(C)O2 (racemic)
IC50 [1]: 15 nM
IC50 (L1210): 59 nM

Cn1c2cc3ccc(Br)cc3cc2c(=O)c2c(O)cc3c(c21)C=CC(C)(C)O3
IC50 [1]: 14300 nM
IC50 (L1210): 645 nM

COc1cc2c(c3c1c(=O)c1c4ccc(Br)cc4ccc1n3C)C=CC(C)(C)O2
IC50 [1]: 1300 nM
IC50 (L1210): 490 nM

C=C1n2c3ccc4cc(Br)ccc4c3c(=O)c3c(O)cc(O)c(c32)C1(C)C
IC50 [1]: 2500 nM
IC50 (L1210): 7300 nM

C#CC(C)(C)Oc1cc(O)c2c(=O)c3c4ccc(Br)cc4ccc3n3c2c1C(C)(C)C3=C
IC50 [1]: 37100 nM
IC50 (L1210): 51100 nM

COc1cc2c(c3c1c(=O)c1c4ccccc4ccc1n3C)C=CC(C)(C)O2 [BENZO[A]ACRONYCINE]
IC50 [1]: 8600 nM

COc1cc2c(c3c1c(=O)c1cc4ccccc4cc1n3C)C=CC(C)(C)O2 [BENZO[B]ACRONYCINE]
IC50 [1]: 3400 nM

COc1cc2c(c3c1c(=O)c1cc4cc(Br)ccc4cc1n3C)[C@H]1OC(=O)O[C@H]1C(C)(C)O2 (racemic)
IC50 [1]: 11 nM
IC50 (L1210): 34 nM
